Calls of active or inactive are those of the source. The rule behind the calls is not given here. Some results are limits rather than exact numbers.

Consider 40 compounds from ChEMBL document CHEMBL1137627, “Hit generation and exploration: imidazo[4,5-b]pyridine derivatives as inhibitors of Aurora kinases” (Bioorg Med Chem Lett, 2007).

Data set [1] concerns the target T1, Aurora kinase A (Homo sapiens) (UniProt O14965).
T1 sequence (whole entry): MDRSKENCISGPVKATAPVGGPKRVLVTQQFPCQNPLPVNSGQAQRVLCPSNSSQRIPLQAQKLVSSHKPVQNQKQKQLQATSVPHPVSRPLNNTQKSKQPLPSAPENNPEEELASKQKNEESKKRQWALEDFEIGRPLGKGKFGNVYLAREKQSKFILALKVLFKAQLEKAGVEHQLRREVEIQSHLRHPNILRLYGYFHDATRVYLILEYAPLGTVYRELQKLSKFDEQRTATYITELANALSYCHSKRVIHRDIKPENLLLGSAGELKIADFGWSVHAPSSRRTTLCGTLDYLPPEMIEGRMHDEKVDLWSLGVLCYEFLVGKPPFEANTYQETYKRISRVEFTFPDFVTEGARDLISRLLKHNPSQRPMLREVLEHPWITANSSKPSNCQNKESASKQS
The data set can be described thus: Inhibition of aurora A kinase at 10 uM. Put shortly: (§1)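 Aurora-A kinase activity measured by Flashplate or Filterplate assay at 20 µM ATP. Samples run in triplicate and mean reported; some IC50 values are the mean of independent determinations.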

For a further data set, the target named is T2, Aurora kinase A (Homo sapiens, UniProt O14965).
T2 sequence (O14965 whole entry): T1 sequence (whole entry)
Description: Inhibition of aurora A kinase. Put shortly:
as §1

Data set [2] concerns the target T1, Aurora kinase A (Homo sapiens). Description: Inhibition of aurora A kinase at 100 uM. The procedure, abridged:
as §1

Another data set has as its target Aurora kinase B (Homo sapiens, UniProt Q96GD4). The data set can be described thus: Inhibition of recombinant aurora B kinase. Put shortly: (§2)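 Purified recombinant Aurora kinase; IC50 determined by either a Flashplate or a Filterplate assay, with ATP in the assay at 20.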
The next data set has as its target T3, Aurora kinase C (Homo sapiens, UniProt Q9UQB9).
T3 sequence (Q9UQB9 whole entry): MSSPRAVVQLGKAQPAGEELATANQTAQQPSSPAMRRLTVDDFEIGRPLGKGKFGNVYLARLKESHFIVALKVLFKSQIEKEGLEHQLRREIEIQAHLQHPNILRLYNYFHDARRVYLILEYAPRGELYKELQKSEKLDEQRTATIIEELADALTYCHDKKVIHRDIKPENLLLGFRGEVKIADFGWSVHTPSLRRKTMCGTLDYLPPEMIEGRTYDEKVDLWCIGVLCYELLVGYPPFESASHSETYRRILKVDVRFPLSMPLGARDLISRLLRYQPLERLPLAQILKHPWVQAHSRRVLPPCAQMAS
The data set can be described thus: Inhibition of recombinant aurora C kinase. Put shortly: as §2

For a further data set, the system named is HCT-116. The data set can be described thus: Antiproliferative activity against HCT116 cells. Particulars: Homo sapiens. In kind it is functional.
The test system of a further data set is HeLa. Description: Antiproliferative activity against HeLa cells. In kind it is functional. Particulars: Homo sapiens.
Data set [3] can be described thus: Metabolic stability in mouse liver microsomes after 30 mins. In kind it is ADME, Microsome. Particulars: read-out: Stability. The procedure, abridged:
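Compound incubated 30 min with mouse liver microsomes. Percent of parent compound remaining was reported.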

For a further data set, the target named is T4, Cytochrome P450 1A2 (Homo sapiens, UniProt P05177).
T4 sequence (P05177 whole entry): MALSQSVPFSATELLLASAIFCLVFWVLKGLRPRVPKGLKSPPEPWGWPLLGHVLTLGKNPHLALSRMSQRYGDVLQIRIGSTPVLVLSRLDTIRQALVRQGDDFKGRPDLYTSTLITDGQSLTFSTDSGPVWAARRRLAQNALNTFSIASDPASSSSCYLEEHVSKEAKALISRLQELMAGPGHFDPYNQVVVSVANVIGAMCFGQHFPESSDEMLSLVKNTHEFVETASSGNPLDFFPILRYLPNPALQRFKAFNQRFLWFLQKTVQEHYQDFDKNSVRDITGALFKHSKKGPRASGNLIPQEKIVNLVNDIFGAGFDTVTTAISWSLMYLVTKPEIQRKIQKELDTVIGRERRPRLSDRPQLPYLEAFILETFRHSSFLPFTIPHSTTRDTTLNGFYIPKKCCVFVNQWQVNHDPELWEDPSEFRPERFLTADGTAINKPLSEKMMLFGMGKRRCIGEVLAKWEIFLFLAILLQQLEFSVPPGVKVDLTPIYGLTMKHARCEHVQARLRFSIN
The data set can be described thus: Inhibition of human CYP1A2 after 10 mins. In kind it is ADME. Put shortly: (§3)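 Inhibition of CYP isozymes assayed in pooled human liver microsomes from 50 individuals. Microsomal protein 0.5 mg/ml, 10 min incubation. Mephenytoin served as the CYP2C19 substrate. Metabolites were detected by LC–MS–MS with positive electrospray ionisation.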

A further data set concerns the target T5, Cytochrome P450 2A6 (Homo sapiens, UniProt P11509).
T5 sequence (P11509 whole entry): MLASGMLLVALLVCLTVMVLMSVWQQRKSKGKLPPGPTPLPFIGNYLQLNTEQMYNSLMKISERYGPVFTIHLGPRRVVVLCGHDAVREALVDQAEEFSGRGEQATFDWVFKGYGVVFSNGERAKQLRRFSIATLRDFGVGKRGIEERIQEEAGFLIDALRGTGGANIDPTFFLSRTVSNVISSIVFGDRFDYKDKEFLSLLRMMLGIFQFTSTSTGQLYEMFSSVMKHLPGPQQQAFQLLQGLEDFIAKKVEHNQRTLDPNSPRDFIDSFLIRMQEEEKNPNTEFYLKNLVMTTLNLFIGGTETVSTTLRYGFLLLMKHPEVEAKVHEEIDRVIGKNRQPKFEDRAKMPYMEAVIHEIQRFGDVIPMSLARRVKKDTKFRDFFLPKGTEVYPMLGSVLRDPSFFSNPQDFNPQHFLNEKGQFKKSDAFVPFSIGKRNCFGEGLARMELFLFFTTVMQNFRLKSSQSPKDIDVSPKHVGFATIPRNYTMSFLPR
The data set can be described thus: Inhibition of human CYP2A6 after 10 mins. In kind it is ADME. Put shortly:
as §3

The target of a further data set is Cytochrome P450 2C19 (Homo sapiens, UniProt P33261). The data set can be described thus: Inhibition of human CYP2C19 after 10 mins. Format: ADME. The procedure, abridged: as §3
For a further data set, the target named is Cytochrome P450 2D6 (Homo sapiens, UniProt P10635). The data set can be described thus: Inhibition of human CYP2D6 after 10 mins. Format: ADME. The procedure, abridged: as §3
A further data set concerns the target Cytochrome P450 2C9 (Homo sapiens, UniProt P11712). Description: Inhibition of human CYP2C9 after 10 mins. In kind it is ADME. The procedure, abridged:
as §3

Chain of Cytochrome P450 2C19 (P33261 whole entry): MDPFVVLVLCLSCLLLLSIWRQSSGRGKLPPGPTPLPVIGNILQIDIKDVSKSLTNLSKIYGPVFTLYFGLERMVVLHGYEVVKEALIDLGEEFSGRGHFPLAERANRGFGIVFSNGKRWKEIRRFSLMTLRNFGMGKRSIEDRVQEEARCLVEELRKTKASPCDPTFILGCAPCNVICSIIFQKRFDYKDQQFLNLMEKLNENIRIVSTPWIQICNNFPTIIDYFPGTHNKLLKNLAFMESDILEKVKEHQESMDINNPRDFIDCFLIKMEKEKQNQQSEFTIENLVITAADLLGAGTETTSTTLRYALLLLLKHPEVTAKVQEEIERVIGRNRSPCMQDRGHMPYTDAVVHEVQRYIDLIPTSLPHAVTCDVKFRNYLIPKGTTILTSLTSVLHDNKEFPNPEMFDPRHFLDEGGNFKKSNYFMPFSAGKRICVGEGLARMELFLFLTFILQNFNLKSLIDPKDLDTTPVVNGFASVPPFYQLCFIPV
Chain of Aurora kinase B (Q96GD4 whole entry): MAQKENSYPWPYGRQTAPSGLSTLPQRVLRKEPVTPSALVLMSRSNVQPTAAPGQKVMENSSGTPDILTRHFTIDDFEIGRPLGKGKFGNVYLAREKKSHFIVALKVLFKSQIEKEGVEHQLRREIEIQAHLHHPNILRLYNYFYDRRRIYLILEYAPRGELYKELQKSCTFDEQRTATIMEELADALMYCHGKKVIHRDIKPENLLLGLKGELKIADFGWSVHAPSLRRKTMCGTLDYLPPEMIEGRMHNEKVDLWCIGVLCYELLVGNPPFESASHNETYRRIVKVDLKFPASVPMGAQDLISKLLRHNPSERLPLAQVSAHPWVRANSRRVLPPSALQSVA
Chain of Cytochrome P450 2C9 (P11712 whole entry): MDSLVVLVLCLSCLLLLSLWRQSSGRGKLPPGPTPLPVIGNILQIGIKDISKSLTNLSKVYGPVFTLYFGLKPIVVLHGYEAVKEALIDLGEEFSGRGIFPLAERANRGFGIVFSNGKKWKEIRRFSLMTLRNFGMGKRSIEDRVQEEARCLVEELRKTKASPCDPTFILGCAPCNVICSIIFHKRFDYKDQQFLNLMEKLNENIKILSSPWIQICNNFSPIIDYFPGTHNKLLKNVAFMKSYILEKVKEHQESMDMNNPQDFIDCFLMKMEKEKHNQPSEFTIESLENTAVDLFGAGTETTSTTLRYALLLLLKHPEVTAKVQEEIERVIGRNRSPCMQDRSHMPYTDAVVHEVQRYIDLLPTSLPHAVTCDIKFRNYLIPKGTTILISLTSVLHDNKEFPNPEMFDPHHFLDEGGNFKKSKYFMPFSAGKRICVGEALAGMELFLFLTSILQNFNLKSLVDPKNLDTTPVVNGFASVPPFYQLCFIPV
Chain of Cytochrome P450 2D6 (P10635 whole entry): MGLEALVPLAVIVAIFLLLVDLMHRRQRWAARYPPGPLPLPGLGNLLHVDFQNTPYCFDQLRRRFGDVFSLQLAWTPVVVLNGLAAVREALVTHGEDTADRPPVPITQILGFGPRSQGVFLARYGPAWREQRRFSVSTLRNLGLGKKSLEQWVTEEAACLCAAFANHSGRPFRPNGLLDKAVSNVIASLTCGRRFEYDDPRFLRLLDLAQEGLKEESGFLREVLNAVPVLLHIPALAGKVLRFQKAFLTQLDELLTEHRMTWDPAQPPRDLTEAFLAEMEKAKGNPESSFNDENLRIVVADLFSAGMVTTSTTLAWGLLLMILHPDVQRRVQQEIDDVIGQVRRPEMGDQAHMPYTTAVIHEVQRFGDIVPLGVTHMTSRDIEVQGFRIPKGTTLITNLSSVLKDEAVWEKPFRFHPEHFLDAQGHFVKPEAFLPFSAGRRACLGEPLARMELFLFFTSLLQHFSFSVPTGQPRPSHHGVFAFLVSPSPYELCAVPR

Regarding `CN(C)c1ccc(-c2nc3cc(-c4cccs4)cnc3[nH]2)cc1`, the inhibition in [1] came to 34%. Compound `CN(C)c1ccc(-c2nc3cc(-c4cccc(O)c4)cnc3[nH]2)cc1` registered an inhibition in data set [1] of 31%. `COc1ccc(-c2nc3ncccc3[nH]2)cc1` had an IC50 on Aurora kinase A of 6.6 µM. The same measure, in the same setting: the same measure for `COc1cc2ncnc(N3CCN(Cc4cccc5ccccc45)CC3)c2cc1OC`: 9.6 µM. For the compound `CN(C)c1ccc(-c2nc3cc(-c4ccc5c(c4)OCO5)cnc3[nH]2)cc1`, the inhibition in data set [2] was 33%. Regarding `COc1cc2ncnc(N3CCN(C(C)c4ccccc4)CC3)c2cc1OC` (stereo not given), the midpoint of inhibition on Aurora kinase A, the IC50, lay at 25 µM. On the same count and under the same terms, the same measure for `COc1cc2ncnc(N3CCN(CC(=O)N(C)c4ccccc4)CC3)c2cc1OC`: 16.5 µM. `CCn1c(-c2ccc(N(C)C)cc2)nc2cccnc21` returned an inhibition in data set [2] of 26%. Regarding `CC(=O)c1cccc(-c2cnc3[nH]c(-c4ccc(N(C)C)cc4)nc3c2)c1`, at Aurora kinase A, the IC50 amounted to 9 µM. `COc1cc2ncnc(N3CCN(CCOc4ccccc4)CC3)c2cc1OC`: on Aurora kinase A, half-maximal inhibition (IC50) required 35 µM.

For the compound `c1cnc2nc(-c3ccc(N4CCCC4)cc3)[nH]c2c1`, the midpoint of inhibition at Aurora kinase A, the IC50, lay at 4.6 µM. `COc1cc2ncnc(N3CCN(CC(=O)Nc4nccs4)CC3)c2cc1OC` returned an IC50 at Aurora kinase A of 5.9 µM. On the same count and under the same terms, the same measure for `CN(C)c1ccc(-c2nc3ncc(Br)cc3[nH]2)cc1`: 0.49 µM; for `CN(C)c1cccc(-c2nc3cccnc3[nH]2)c1`: 10 µM; for `COc1ccccc1-c1nc2ccc[nH]c-2n1`: 29 µM. With `COc1cc2ncnc(N3CCN(CCn4ccnc4)CC3)c2cc1OC`, the result in data set [2] was inactive.

On Aurora kinase A, `COc1ccc(-c2cnc3nc(-c4ccc(N(C)C)cc4)[nH]c3c2)cc1` returned an IC50 of 20 µM.

On Aurora kinase A, `CN(C)c1ccc(-c2nc3c(Cl)ccnc3[nH]2)cc1` came in with an IC50 of 2.4 µM. Still for that read-out and setting: the same measure for `CN(C)c1ccc(-c2nc3c(N4CCN(CC(=O)Nc5nccs5)CC4)ccnc3[nH]2)cc1`: 0.87 µM. At Aurora kinase A, `COc1cc2ncnc(N3CCN(CC(=O)N4CCCC4)CC3)c2cc1OC` registered an IC50 of 98 µM. Still for that read-out and setting: with `COc1cc2ncnc(N3CCN(Cc4ccc(F)cc4)CC3)c2cc1OC` the figure was 40 µM. On Aurora kinase A, `CN(C)c1ccc(-c2nc3ncc(-c4cccc(O)c4)cc3[nH]2)cc1` gave an IC50 of 18 µM. At Aurora kinase A, `Cc1cnc2[nH]c(-c3ccc(N(C)C)cc3)nc2c1` came in with an IC50 of 6.9 µM.

In [2], `CN(C)c1ccc(-c2nc3ccccc3[nH]2)cc1` came in with an inhibition of 8%. `CN(C)c1ccc(-c2nc3ncc(Cl)c(Cl)c3[nH]2)cc1` came in with an IC50 against Aurora kinase A of 0.25 µM. The compound `N#Cc1ccc(-c2nc3cccnc3[nH]2)cc1` displayed an inhibition in [1] of 38%. Turning to `CN(C)c1ccc(-c2nc3c(N4CCN(CC(=O)Nc5nccs5)CC4)c(Cl)cnc3[nH]2)cc1`, the IC50 at Aurora kinase B is 0.198 µM; at Aurora kinase C, 0.227 µM; at Cytochrome P450 1A2, > 10 µM; against Cytochrome P450 2A6, > 10 µM; on Cytochrome P450 2C19, > 10 µM; on Cytochrome P450 2D6, > 10 µM. Besides, at Cytochrome P450 2C9, the IC50 is 10 µM. For the same compound, the GI50 came out at 0.35 µM in the data set with HCT-116 and 0.2 µM with HeLa. Also, the remaining at 0.5 h in [3] worked out at 75%. In turn, `COc1cccc(-c2nc3ncccc3[nH]2)c1` came in with an IC50 against Aurora kinase A of 16 µM.

In the case of `CN(C)c1ccc(-c2nc3cc[nH]cc-3n2)cc1`, in data set [1], the inhibition amounted to 35%. Also, the IC50 against Aurora kinase A stood at 12.5 µM. Turning to `CN(C)c1ccccc1-c1nc2cccnc2[nH]1`, the inhibition in data set [1] was determined as 20%. In the case of `c1cnc2nc(-c3ccc(C4CCCCN4)cc3)[nH]c2c1` (stereo not given), the IC50 against Aurora kinase A is 4.4 µM. Same read-out and setting: the same measure for `CN(C)c1ccc(-c2nc3cc(C(F)(F)F)cnc3[nH]2)cc1`: 0.74 µM; for `CN(C)c1ccc(-c2nc3cccnc3[nH]2)cc1`: 4.3 µM. Consider `COc1cc2ncnc(N3CCN(CC(=O)OC(C)(C)C)CC3)c2cc1OC`, for which the result in data set [2] was inactive. The same measure, in the same setting: the same measure for `COc1cc2ncnc(N3CCN(c4cnccn4)CC3)c2cc1OC`: “inactive”. `CN(C)c1ccc(-c2nc3cc(Cl)cnc3[nH]2)cc1`: the IC50 on Aurora kinase A turned out to be 0.57 µM. For the compound `COc1cc2ncnc(N3CCN(c4ncccn4)CC3)c2cc1OC`, the outcome in [2] was inactive. Compound `CN(C)c1ccc(-c2nc3cc(-c4cccnc4)cnc3[nH]2)cc1` came in with an inhibition in data set [1] of 28%.

On Aurora kinase A, `COc1cc2ncnc(N3CCN(CCc4ccccc4)CC3)c2cc1OC` came in with an IC50 of 76 µM. Consider `Cc1ccnc2nc(-c3ccc(N(C)C)cc3)[nH]c12`, for which, at Aurora kinase A, the IC50 turned out to be 7 µM.

One may read the inhibition as the change of the read-out against control, counted positive when it falls. A lower inhibition goes with a response near the control. Usually IC50 stands for the point on the concentration scale where inhibition reaches its midpoint. Broadly, the GI50 is the concentration giving 50% growth inhibition. Read a high GI50 as lower sensitivity of the cells.
